Screening results as filed in PubChem.
KCNK9 block: human KCNK9 channel inhibition; AID 488922; B-score at 10 µM; HEK293 KCNK9, FluxOR thallium flux fluorescence; hits give low values; Q9NPC2; actives 1.2% (n = 310,000);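 active = ratio B-score over 3 SD below the library mean, with starting fluorescence within 5 SD of its mean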;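 also: negative B-score means less thallium flux so channel inhibition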
Kir21 inh: Kir2.1 (mouse) channel inhibition | HEK293-Kir2.1, FluxOR thallium flux fluorescence; hits give low values | B-score at 10 µM | actives 0.85% (n = 310,000) | AID 1672;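 active = fluorescence ratio B-score at or below minus 3 SD of library scores, with starting-brightness B-score within 2 SD, cut at about -4.2 in these data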;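 also: channel flux triggered by added potassium and thallium sulfate stimulus; B-score of peak minus minimum fluorescence over baseline after thallium stimulus; more negative B-score means stronger Kir2.1 block with less thallium influx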
hERG rescue: shields human hERG channel from block by proarrhythmic agents; CHO-hERG, FluxOR thallium flux, dofetilide IC70 present; activation (rescue from dofetilide block), less the hit threshold, % at 10 µM; actives 0.51% (n = 310,000); AID 1511;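 active = activation above the mean of controls blocked by dofetilide plus 5 SD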;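 also: thallium influx through hERG after potassium depolarization seen as dye fluorescence rise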
KCNQ1 act: human KCNQ1 channel potentiation or activation; P51787; CHO-K1 KCNQ1, thallium flux FluxOR fluorescence; hits give high values; B-score at 10 µM; actives 0.35% (n = 310,000); AID 2648;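 active = fluorescence ratio B-score, a plate-corrected score, at least three library SD, with initial intensity B-score within 5 SD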
Target sequence (P51787 whole entry, looked up): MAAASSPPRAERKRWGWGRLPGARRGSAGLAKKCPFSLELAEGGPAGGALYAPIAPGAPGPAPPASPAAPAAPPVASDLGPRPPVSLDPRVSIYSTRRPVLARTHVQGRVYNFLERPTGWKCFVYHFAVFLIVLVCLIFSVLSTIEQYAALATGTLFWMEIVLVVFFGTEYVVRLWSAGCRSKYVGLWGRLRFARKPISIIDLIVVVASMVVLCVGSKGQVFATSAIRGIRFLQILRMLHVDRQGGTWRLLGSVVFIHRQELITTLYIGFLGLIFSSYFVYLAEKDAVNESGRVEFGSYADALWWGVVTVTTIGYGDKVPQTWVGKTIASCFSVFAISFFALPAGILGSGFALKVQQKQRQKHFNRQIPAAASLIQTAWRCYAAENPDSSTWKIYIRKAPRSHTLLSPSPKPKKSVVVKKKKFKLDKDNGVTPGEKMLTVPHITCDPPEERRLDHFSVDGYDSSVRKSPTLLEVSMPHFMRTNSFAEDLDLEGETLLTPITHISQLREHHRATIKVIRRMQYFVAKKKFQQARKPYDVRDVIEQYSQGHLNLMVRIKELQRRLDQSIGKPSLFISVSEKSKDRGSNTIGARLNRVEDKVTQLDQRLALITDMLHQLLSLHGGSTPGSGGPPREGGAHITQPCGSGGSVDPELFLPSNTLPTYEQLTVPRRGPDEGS
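Material: CHO-K1 cells stably expressing KCNQ1. Medium: assay buffer for compound exposure, DMSO matched across wells. Reagent: K+/Tl+ depolarizing stimulus. Compound dosing: single-concentration screen. Times: 37 °C overnight plating, 90-min dark dye load, 20-min compound pretreatment. Technique: FluxOR Tl+ flux fluorescence.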
KCNQ1 inh: blocks the human KCNQ1 potassium channel; AID 2642; B-score at 10 µM; P51787; actives 1.3% (n = 310,000); CHO-K1 KCNQ1, FluxOR thallium flux fluorescence; hits give high values;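 active = compounds whose thallium flux B-score, printed positive for inhibition, exceeds three library SD while starting fluorescence stays within three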;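 also: channel opened by potassium depolarization with thallium stimulus after 20 min compound exposure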
KCNK3 block: human KCNK3 channel inhibition, primary screen. B-score at 10 µM. CHO-KCNK3 thallium flux, FluxOR fluorescence; hits give low values. O14649. actives 0.84% (n = 340,000);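 active = B-score under library mean minus 4 SD, starting fluorescence ratio at most library mean plus 5 SD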;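 also: more negative B-score means stronger inhibition of thallium flux through KCNK3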
KCNK9 inh conf: confirmation of human KCNK9 potassium channel inhibitors; inhibition, % at 10 µM; HEK293 KCNK9 cells, FluxOR thallium flux fluorescence; shares compounds with KCNK9 block; actives 43% (n = 4,900); AID 492992;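 active = thallium signal inhibited by more than 5 SD of the compound-free buffer control wells, on both duplicate plates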
Kir21 sel: selectivity of KCNK9 modulators against mouse Kir2.1; shares compounds with KCNK9 block; Kir2.1 cells, FluxOR thallium flux fluorescence; inhibition, % at 10 µM; actives 4% (n = 4,900);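 active = thallium signal drop more than 5 SD beyond the mean of the no-compound control wells, seen in both duplicate plates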;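 also: signal is fluorescence rise after thallium addition divided by baseline fluorescence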
HEK293 Tl ctr: non-induced cell nonspecific activity of KCNK9 modulators | shares compounds with KCNK9 block | non-induced KCNK9-HEK293, FluxOR thallium flux | inhibition, % at 10 µM | actives 40% (n = 4,900) | AID 492997;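 active = thallium signal drop beyond 5 SD of the untreated control mean, on both duplicate plates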
Each line names hits and unclear results; the compound was inactive in the other large screens (follow-up assays come after a bar, where shown). Only some compounds are listed: those with a hit (about 3.7% of all), similar ones and a draw of the others.

CCN(CC)S(=O)(=O)c1ccc(N2CCOCC2)c(NC(=O)c2cc3ccccc3oc2=O)c1	KCNK9 block -11.6 | KCNK9 inh conf 55.0% | Kir21 sel inactive | HEK293 Tl ctr inactive
O=S(=O)(c1ccccc1)N1N=C(c2cccs2)CC1c1ccc(Br)cc1 (stereo not drawn)	KCNK9 block -13.4 | KCNK9 inh conf 37.0% | Kir21 sel inactive | HEK293 Tl ctr 44.5%
O=S(=O)(c1ccccc1)c1cnc(-c2ccccc2)nc1N1CCCC1	none
CC(C)(C)C(=O)O/N=C1\CCS(=O)(=O)c2sccc21	none
COc1ccc(CCN2CC(C(=O)Nc3nccs3)CC2=O)cc1OC (stereo not drawn)	none (no result: KCNK9 block, Kir21 inh, hERG rescue, KCNQ1 act, KCNQ1 inh)
Cn1nc(C(F)(F)F)c2cc(C(=O)Nc3ccc(C(F)(F)F)cc3)sc21	none
COC(=O)c1cc(NC(=O)CN(c2ccccc2OC)S(=O)(=O)c2ccccc2)ccc1Cl	KCNK9 block -14.9 | KCNK9 inh conf 64.5% | Kir21 sel inactive | HEK293 Tl ctr inactive
CCCCc1cc(=O)oc2cc(OCC(=O)NCCN3CCOCC3)ccc12	none
O=C(CCc1ccc(CCC(=O)c2cccs2)s1)c1cccs1	KCNK9 block -11 | KCNK9 inh conf 57% | Kir21 sel inactive | HEK293 Tl ctr 38%
CCOC(=O)C1=CNS(=O)(=O)NC1c1ccccc1 (stereo not drawn)	none (no result: KCNK9 block, Kir21 inh, hERG rescue, KCNQ1 act, KCNQ1 inh)
CCSc1nc2c(sc3ccccc32)c(=O)n1C(C)C	KCNK9 block -11.1, hERG rescue 6.1, KCNQ1 act 13 | KCNK9 inh conf 46.5% | Kir21 sel inactive | HEK293 Tl ctr inactive
COc1ccc(OC)c(Nc2nc(-c3sc(NC(=O)CC(C)C)nc3C)cs2)c1	KCNK9 block -16.5 | KCNK9 inh conf 39.5% | Kir21 sel inactive | HEK293 Tl ctr 31.5%
Cc1cccc(/C(N)=N/OC(=O)CCCN2C(=O)c3ccccc3C2=O)c1	none | KCNK9 inh conf inactive | Kir21 sel inactive | HEK293 Tl ctr inactive
COC(=O)c1cc(NC(=O)c2cccc([N+](=O)[O-])c2C)ccc1Cl	none
O=C1NC(=O)/C(=C\c2ccc(OCc3cccc([N+](=O)[O-])c3)cc2)N1	none
O=C(OCC(=O)N1CCCc2ccccc21)c1cccc(C(F)(F)F)c1	none | KCNK9 inh conf inactive | Kir21 sel inactive | HEK293 Tl ctr inactive
Cc1ccc(NC(=O)c2ccccc2OCc2c(C)noc2C)cc1S(=O)(=O)N(C)C	none (no result: KCNK9 block, Kir21 inh, hERG rescue, KCNQ1 act, KCNQ1 inh)
O=C1C(=O)c2c(ccc3ccccc23)-c2ccccc21	none (no result: KCNK9 block, Kir21 inh, hERG rescue, KCNQ1 act, KCNQ1 inh)
COc1ccc(N2C(=O)CC(NNC(=O)c3cccnc3)C2=O)cc1 (stereo not drawn)	none
CCN1c2ccccc2-c2nc3ccccc3n2C1c1cccs1 (stereo not drawn)	KCNK9 block -9.32 | KCNK9 inh conf 59.0% | Kir21 sel inactive | HEK293 Tl ctr 61.5%
Cc1ccc(N(C)C(=O)c2ccc3c(Cl)c4c(nc3c2)CCC4)cc1C	none | KCNK9 inh conf inactive | Kir21 sel inactive | HEK293 Tl ctr inactive
Cc1c(C(=O)N2CCC(C)CC2)sc2ncnc(N3CCN(c4ccccc4)CC3)c12	none | KCNK9 inh conf inactive | Kir21 sel inactive | HEK293 Tl ctr inactive
CCOC(=O)C1CCN(Cc2cc(C(C)(C)C)c(O)c(C(C)(C)C)c2)CC1	none | KCNK9 inh conf inactive | Kir21 sel inactive | HEK293 Tl ctr inactive
CC1=C(C(=O)Nc2ccc(C(=O)NC(C)c3ccccc3)cc2)SCCO1 (stereo not drawn)	none
CN(c1ccccc1)S(=O)(=O)c1ccc(NC(=O)CC(=O)c2ccccc2)cc1	none (no result: KCNK9 block, Kir21 inh, hERG rescue, KCNQ1 act, KCNQ1 inh)
CCC(=O)N=c1sc2c(OC)ccc(OC)c2n1C	none
Cc1cc(-c2ccccc2)c2c3c(c(-c4ccccc4)n2n1)c(=O)n(C)c(=O)n3C	KCNK9 block -8.76 | KCNK9 inh conf inactive | Kir21 sel inactive | HEK293 Tl ctr 36.5%
Cc1cc(C)n(-c2nnc(C)n2/N=C/c2cc(Br)ccc2OCc2ccccc2)n1	KCNK9 block -8.65 | KCNK9 inh conf 41.0% | Kir21 sel inactive | HEK293 Tl ctr inactive
CCCCCn1c(CN2CCN(c3cccc(Cl)c3)CC2)nc2c1c(=O)n(C)c(=O)n2C	none
CC(C)C[C@@H](CN(N=O)[C@@H](Cc1ccccc1)CN(C)N=O)N(CCc1ccccc1)N=O	none
N#Cc1ccc(S(=O)(=O)N2CCN(C(=O)c3cn(-c4ccccc4)nc3-c3cccnc3)CC2)cc1	none (no result: KCNK9 block, Kir21 inh, hERG rescue, KCNQ1 act, KCNQ1 inh)
O=C(NCc1ccccc1)C1=C[C@H](c2ccc(Br)cc2)C[C@H](OCCCCO)O1	none | KCNK9 inh conf inactive | Kir21 sel inactive | HEK293 Tl ctr inactive
COc1cccc(N2CCN(C(=O)c3cc4cc(Cl)ccc4[nH]3)CC2)c1	none
Clc1ccc(-c2ccc(CN3CCCCC3)o2)cc1	none
CCCCn1c(SCC(N)=O)nc2c(sc3ccccc32)c1=O	none
Cc1sc2nc(-c3cccnc3)nc(Cl)c2c1-c1ccccc1	none | KCNK9 inh conf inactive | Kir21 sel inactive | HEK293 Tl ctr inactive
CCOc1ccc(OCCOCCOc2c(Cl)cccc2Cl)cc1	none
CCOc1ccc(OCC(=O)Nc2nccs2)cc1	none
CC(NC1CCCC1)c1ccccc1 (stereo not drawn)	none
Cc1ccc(-n2cc(CN3CCC(CO)(Cc4cccc(C(F)(F)F)c4)CC3)cn2)cc1	none
Cc1sc(NC(=O)c2cc(-c3ccc(Cl)cc3)nc3ccccc23)c(C(N)=O)c1C	none
O=C(NNC(=O)c1cc(-c2ccncc2)nc2ccccc12)c1cccc(Cl)c1	none
FC(F)(F)c1ccc2c(c1)[nH]c(=S)n2C1CC1	none
Cc1nccc(-c2ccc(-n3cnc4ccccc43)cc2)n1	none | KCNK9 inh conf inactive | Kir21 sel inactive | HEK293 Tl ctr inactive
CC(C)C[C@H](NC(=O)c1nc[nH]c1C(=O)NCC(=O)OCc1ccccc1)C(=O)OCc1ccccc1	none | KCNK9 inh conf inactive | Kir21 sel inactive | HEK293 Tl ctr inactive
COCc1nc2ccccc2n1Cc1c(F)cccc1Cl	none
CCOc1ccccc1NC(=O)N1CCC(C(=O)c2ccc(F)cc2)CC1	KCNK9 block -10 | KCNK9 inh conf 41.5% | Kir21 sel inactive | HEK293 Tl ctr 36.5%
CCCCn1cc(C(=O)c2cc(Br)ccc2O)cc(C#N)c1=O	none
